Measurements from ChEMBL document CHEMBL3580574, “Design, Synthesis, and Biological Evaluation of Hexacyclic Tetracyclines as Potent, Broad Spectrum Antibacterial Agents” (J Med Chem, 2015).
In brackets after ≈: the same amount, converted by molar mass.

What was measured:
Type in all cases: functional
Staphylococcus aureus [1] = test: Antibacterial activity against Staphylococcus aureus 101 ATCC 29213 assessed as bacterial growth inhibition by susceptibility testing assay; conditions: Staphylococcus aureus, 101 ATCC 29213; read-out: MIC
In short: (§1)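 Broth microdilution MIC per CLSI in cation-adjusted Mueller Hinton broth, made fresh and held at 4 °C before testing. Medium supplemented with lysed horse blood where appropriate. Compound stocks prepared and serially diluted in sterile deionized water. Runs were accepted against QC ranges for comparator antibiotics and ATCC QC strains.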

Staphylococcus aureus [2] = test: Antibacterial activity against methicillin-resistant, tet(M) tetracycline-resistant Staphylococcus aureus 161 assessed as bacterial growth inhibition by susceptibility testing assay; conditions: Staphylococcus aureus, 161; read-out: MIC
In short: (§2)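 Broth microdilution MIC per CLSI in 96-well plates; compound stocks prepared and serially diluted in sterile deionized water; cation-adjusted Mueller Hinton broth prepared fresh and held at 4 °C before testing, supplemented with lysed horse blood as appropriate; runs accepted when comparator antibiotics fell within QC ranges for appropriate ATCC quality control strains.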

Enterococcus faecalis = test: Antibacterial activity against tet(M) tetracycline-resistant Enterococcus faecalis 327 assessed as bacterial growth inhibition by susceptibility testing assay; conditions: Enterococcus faecalis, 327; read-out: MIC; in short: as §2
Enterococcus faecium = test: Antibacterial activity against tet(M) tetracycline-resistant Enterococcus faecium 404 assessed as bacterial growth inhibition by susceptibility testing assay; conditions: Enterococcus faecium, 404; read-out: MIC
Enterobacter cloacae = test: Antibacterial activity against tet(A) tetracycline-resistant Enterobacter cloacae 603 assessed as bacterial growth inhibition by susceptibility testing assay; conditions: Enterobacter cloacae, 603; read-out: MIC; in short: as §2
Acinetobacter baumannii = test: Antibacterial activity against tet(B) tetracycline-resistant Acinetobacter baumannii 250 assessed as bacterial growth inhibition by susceptibility testing assay; conditions: Acinetobacter baumannii, 250; read-out: MIC; in short: as §2
Escherichia coli [3] = test: Antibacterial activity against Escherichia coli 107 ATCC 25922 assessed as bacterial growth inhibition by susceptibility testing assay; conditions: Escherichia coli, 107 ATCC 25922; read-out: MIC; in short: as §1
Streptococcus pneumoniae = test: Antibacterial activity against tet(M) tetracycline-resistant Streptococcus pneumoniae 160 assessed as bacterial growth inhibition by susceptibility testing assay; conditions: Streptococcus pneumoniae, 160; read-out: MIC
Klebsiella pneumoniae = test: Antibacterial activity against Klebsiella pneumoniae 457 harboring CTX-M-15 gene assessed as bacterial growth inhibition by susceptibility testing assay; conditions: Klebsiella pneumoniae, 457; read-out: MIC; in short: as §2
Staphylococcus aureus [4] = test: Antibacterial activity against tet(K) tetracycline-resistant Staphylococcus aureus 158 assessed as bacterial growth inhibition by susceptibility testing assay; conditions: Staphylococcus aureus, 158; read-out: MIC
[5] = tested on: Stenotrophomonas maltophilia; test: Antibacterial activity against Stenotrophomonas maltophilia 256 assessed as bacterial growth inhibition by susceptibility testing assay; conditions: Stenotrophomonas maltophilia, 256; read-out: MIC
In short: (§3)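 Medium supplemented with lysed horse blood where appropriate. Compound stocks prepared and serially diluted in sterile deionized water. Runs were accepted against QC ranges for comparator antibiotics and ATCC QC strains.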

Pseudomonas aeruginosa [6] = test: Antibacterial activity against Pseudomonas aeruginosa 555 BAA-47 assessed as bacterial growth inhibition by susceptibility testing assay; conditions: Pseudomonas aeruginosa, 555 BAA-47; read-out: MIC; in short: as §1
Proteus mirabilis = test: Antibacterial activity against Proteus mirabilis 385 assessed as bacterial growth inhibition by susceptibility testing assay; conditions: Proteus mirabilis, 385; read-out: MIC; in short: as §1
Burkholderia cenocepacia = test: Antibacterial activity against Burkholderia cenocepacia 240 assessed as bacterial growth inhibition by susceptibility testing assay; conditions: Burkholderia cenocepacia, 240; read-out: MIC; in short: as §3
Escherichia coli [7] = test: Antibacterial activity against tet(A) tetracycline-resistant Escherichia coli 155 assessed as bacterial growth inhibition by susceptibility testing assay; conditions: Escherichia coli, 155; read-out: MIC; in short: as §2
Pseudomonas aeruginosa [8] = test: Antibacterial activity against Pseudomonas aeruginosa 1145 assessed as bacterial growth inhibition by susceptibility testing assay; in short: as §2
Pseudomonas aeruginosa [9] = test: Antibacterial activity against Pseudomonas aeruginosa 1145 infected in immunocompetent BALB/c mouse lung infection model assessed as log reduction in colony forming units at 40 mg/kg, iv bid administered at 2 hrs and 12 hrs post-infection measured 24 hrs post-drug treatment
In short: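 Female BALB/c mice (18−20 g) received intranasal inoculum under light anesthesia. IV treatment at 2 and 12 h postinfection, six mice per group per dose. An untreated group was harvested at 2 h. Lungs were taken 24 h after treatment start, weighed, homogenized, diluted and plated on MacConkey medium overnight at 37 °C, 5% CO2. Read-out: CFU per gram lung.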

| SMILES | MIC (Staphylococcus aureus [1]) [µg/mL] | MIC (Staphylococcus aureus [2]) [µg/mL] | MIC (Enterococcus faecalis) [µg/mL] | MIC (Enterococcus faecium) [µg/mL] | MIC (Enterobacter cloacae) [µg/mL] | MIC (Acinetobacter baumannii) [µg/mL] | MIC (Escherichia coli [3]) [µg/mL] | MIC (Streptococcus pneumoniae) [µg/mL] | MIC (Klebsiella pneumoniae) [µg/mL] | MIC (Staphylococcus aureus [4]) [µg/mL] | MIC [5] [µg/mL] | MIC (Pseudomonas aeruginosa [6]) [µg/mL] | MIC (Proteus mirabilis) [µg/mL] | MIC (Burkholderia cenocepacia) [µg/mL] | MIC (Escherichia coli [7]) [µg/mL] | MIC (Pseudomonas aeruginosa [8]) [µg/mL] | log10CFU/g (Pseudomonas aeruginosa [9]) |
| --- | --- | --- | --- | --- | --- | --- | --- | --- | --- | --- | --- | --- | --- | --- | --- | --- | --- |
| CN(C)[C@@H]1C(O)=C(C(N)=O)C(=O)[C@@]2(O)C(O)=C3C(=O)c4c(O)c5c(c(OC(F)(F)F)c4C[C@H]3C[C@@H]12)[C@@H]1[C@H](CN5)CC2CCCN21 (some centres undefined) | 0.25 (≈ 0.394 µM) | 1 (≈ 1.58 µM) | 0.125 (≈ 0.197 µM) | 0.0625 (≈ 0.0985 µM) | 4 (≈ 6.3 µM) | 16 (≈ 25.2 µM) | 0.0625 (≈ 0.0985 µM) | ≤ 0.0156 | 2 (≈ 3.15 µM) | 0.0625 (≈ 0.0985 µM) | 4 (≈ 6.3 µM) | 8 (≈ 12.6 µM) | 4 (≈ 6.3 µM) | 32 (≈ 50.4 µM) | 0.25 (≈ 0.394 µM) |  |  |
| NCC[C@H](O)C(=O)N[C@@H]1C[C@H](N)[C@@H](O[C@H]2O[C@H](CN)[C@@H](O)[C@H](O)[C@H]2O)[C@H](O)[C@H]1O[C@H]1O[C@H](CO)[C@@H](O)[C@H](N)[C@H]1O [AMIKACIN] |  |  |  |  |  |  |  |  |  |  |  |  |  |  |  | 1 (≈ 1.71 µM) | 2 |
| CN(C)CCN1CC[C@H]2CNc3c(O)c4c(c(F)c3[C@H]21)C[C@H]1C[C@H]2[C@H](N(C)C)C(O)=C(C(N)=O)C(=O)[C@@]2(O)C(O)=C1C4=O | 4 (≈ 6.67 µM) | 16 (≈ 26.7 µM) | 8 (≈ 13.3 µM) | 4 (≈ 6.67 µM) | > 32 | > 32 | 8 (≈ 13.3 µM) | 1 (≈ 1.67 µM) | 32 (≈ 53.4 µM) | 1 (≈ 1.67 µM) | > 32 | > 32 | > 32 | > 32 | > 32 |  |  |
| C[C@@H](O)[C@H]1C(=O)N2C(C(=O)O)=C(S[C@@H]3CN[C@H](C(=O)N(C)C)C3)[C@H](C)[C@H]12 [MEROPENEM] |  |  |  |  |  |  |  |  |  |  |  |  |  |  |  | 4 (≈ 10.4 µM) | 2 |
| CN(C)[C@@H]1C(O)=C(C(N)=O)C(=O)[C@@]2(O)C(O)=C3C(=O)c4c(O)c5c(c(F)c4C[C@H]3C[C@@H]12)[C@H]1N(C)CC[C@@]1(C)CN5 | 0.5 (≈ 0.898 µM) | 8 (≈ 14.4 µM) | 8 (≈ 14.4 µM) | 4 (≈ 7.19 µM) | 4 (≈ 7.19 µM) | 8 (≈ 14.4 µM) | 0.25 (≈ 0.449 µM) | 0.25 (≈ 0.449 µM) | 4 (≈ 7.19 µM) | 0.125 (≈ 0.225 µM) | 2 (≈ 3.59 µM) | 32 (≈ 57.5 µM) | 8 (≈ 14.4 µM) | 32 (≈ 57.5 µM) | 2 (≈ 3.59 µM) |  |  |
| CN(C)[C@@H]1C(O)=C(C(N)=O)C(=O)[C@@]2(O)C(O)=C3C(=O)c4c(O)c5c(c(OC(F)(F)F)c4C[C@H]3C[C@@H]12)[C@@H]1[C@H](CN5)CC2CCCCN21 (some centres undefined) | 0.0625 (≈ 0.0964 µM) | 0.25 (≈ 0.385 µM) | 0.0312 (≈ 0.0481 µM) | ≤ 0.0156 | 4 (≈ 6.17 µM) | 2 (≈ 3.08 µM) | ≤ 0.0156 | ≤ 0.0156 | 4 (≈ 6.17 µM) | ≤ 0.0156 | 1 (≈ 1.54 µM) | 16 (≈ 24.7 µM) | 4 (≈ 6.17 µM) | 8 (≈ 12.3 µM) | 0.125 (≈ 0.193 µM) |  |  |
| CN(C)c1cc(NC(=O)CNC(C)(C)C)c(O)c2c1C[C@H]1C[C@H]3[C@H](N(C)C)C(O)=C(C(N)=O)C(=O)[C@@]3(O)C(O)=C1C2=O [TIGECYCLINE] | 0.0625 (≈ 0.107 µM) | 0.125 (≈ 0.213 µM) | 0.125 (≈ 0.213 µM) | 0.0312 (≈ 0.0533 µM) | 4 (≈ 6.83 µM) | 8 (≈ 13.7 µM) | 0.125 (≈ 0.213 µM) | 0.0156 (≈ 0.0266 µM) | 1 (≈ 1.71 µM) | 0.125 (≈ 0.213 µM) | 2 (≈ 3.41 µM) | 16 (≈ 27.3 µM) | 4 (≈ 6.83 µM) | 16 (≈ 27.3 µM) | 1 (≈ 1.71 µM) |  |  |
